Calls of active or inactive are those of the source. The calls are words filed in the database; no cut-off is given here.
What was measured:
CAKI-1 = test: Growth inhibition of human CAKI-1 cells by NCI standard protocol based method; assay type: functional
How it was run: (§1)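 NCI full 60-cell-line panel, 5-dose assay to the NCI standard protocol. GI₅₀ is the molar concentration inhibiting 50% net cell growth. Mean graph midpoint is averaged over all lines; where the effect is not reached, the highest tested concentration is used.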

[1] = Growth inhibition of human Hs578T cells by NCI standard protocol based method; assay type: functional; settings: Hs-578T; how it was run: as §1
MDA-MB-435 = test: Growth inhibition of human MDA-MB-435 cells by NCI standard protocol based method; assay type: functional; how it was run: as §1
CCRF-CEM = test: Growth inhibition of human CCRF-CEM cells by NCI standard protocol based method; assay type: functional; how it was run: as §1
U-251 = test: Growth inhibition of human U251 cells by NCI standard protocol based method; assay type: functional
How it was run: (§2)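 NCI 60-cell-line screen, standard NCI protocol. Single high dose of 10⁻⁵ M first, then a 5-dose assay across the full panel. Reported as GI₅₀, TGI and LC₅₀, the molar concentrations giving 50% net growth inhibition, total growth inhibition and 50% net cell death. Where an effect was not reached, the highest tested concentration was used.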

K562 [2] = test: Selectivity index, ratio of IC50 for human HuDe cells to IC50 human K562 cells
How it was run: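 Index taken as the ratio of HuDe to K562 IC₅₀. For K562: about 2 × 10⁵ cells/mL, compounds added at graded concentrations, viable count by trypan blue exclusion with a hemocytometer after 24 h. For HuDe primary epidermal cells: 2 × 10⁴ cells/mL, drugs or 0.1% DMSO added 24 h after seeding, MTT read at 570 nm (690 nm blank) after 72 h.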

Tubulin (Homo sapiens) = Tubulin (Homo sapiens) (UniProt P68371+Q9H4B7+P0DPH7+P68366+Q13509+Q71U36+P04350+Q3ZCM7+P07437+P68363+Q9BQE3+Q6PEY2+Q13885+Q9BVA1+Q9BUF5); test: Inhibition of colchicine binding to tubulin (unknown origin); assay type: protein-complex assay
[3] = Growth inhibition of human RXF393 cells by NCI standard protocol based method; assay type: functional; settings: RXF 393; how it was run: as §1
[4] = Growth inhibition of human MOLT4 cells by NCI standard protocol based method; assay type: functional; settings: MOLT-4; how it was run: as §1
786-0 = test: Growth inhibition of human 786-0 cells by NCI standard protocol based method; assay type: functional; how it was run: as §1
OVCAR-4 = test: Growth inhibition of human OVCAR4 cells by NCI standard protocol based method; assay type: functional; how it was run: as §1
SK-MEL-5 = test: Growth inhibition of human SK-MEL-5 cells by NCI standard protocol based method; assay type: functional; how it was run: as §1
IGROV-1 = test: Growth inhibition of human IGROV1 cells by NCI standard protocol based method; assay type: functional; how it was run: as §1
HT-29 = test: Growth inhibition of human HT-29 cells by NCI standard protocol based method; assay type: functional; how it was run: as §1
[5] = Growth inhibition of human COLO205 cells by NCI standard protocol based method; assay type: functional; settings: COLO 205; how it was run: as §1
SN12C = test: Growth inhibition of human SN12C cells by NCI standard protocol based method; assay type: functional; how it was run: as §2
NCI-H322M = test: Growth inhibition of human NCI-H322M cells by NCI standard protocol based method; assay type: functional; how it was run: as §1
[6] = Growth inhibition of human SF295 cells by NCI standard protocol based method; assay type: functional; settings: SF-295; how it was run: as §1
SW-620 = test: Growth inhibition of human SW620 cells by NCI standard protocol based method; assay type: functional; how it was run: as §2
[7] = Growth inhibition of human HCC2998 cells by NCI standard protocol based method; assay type: functional; settings: HCC 2998; how it was run: as §1
[8] = Growth inhibition of human LOXIMVI cells by NCI standard protocol based method; assay type: functional; settings: LOX IMVI; how it was run: as §1
K562 [9] = test: Induction of mitotic arrest in human K562 cells; assay type: functional, cell-based
K562 [10] = test: Induction of apoptosis in human K562 cells assessed as reduction in pro-caspase-6 levels at 10 uM incubated for 48 hrs by Western blot method relative to basal level; assay type: functional; settings: K562, 48 h
How it was run: (§3)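 K562 cells were seeded at 1.5 × 10⁵/well and treated 48 h. Lysate protein was measured by Lowry assay and run on SDS-PAGE. Blots on nitrocellulose were probed with alkaline phosphatase-conjugated antibodies to pro-caspases 3 and 6. Loading was checked by Ponceau red and β-actin immunoblot, with level expressed against basal. Three independent experiments.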

K562 [11] = test: Induction of apoptosis in human K562 cells assessed as necrotic cells level at 10 uM incubated for 24 hrs by Annexin-V and propidium iodide staining staining based flow cytometry (reference value: 0.3%); assay type: functional
K562 [12] = test: Induction of cell cycle arrest in human K562 cells assessed as accumulation at G0/G1 phase at 10 uM incubated for 48 hrs by propidium iodide staining based flow cytometry (reference value: 56.6%); assay type: functional
K562 [13] = test: Induction of morphological changes in human K562 cells at 10 and 25 uM incubated for 48 hrs by light microscopy; assay type: functional, cell-based
How it was run: (§4)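 K562 cells (8 × 10³/well) plated on poly-D-lysine-coated wells and treated at 10 or 25 μM for 48 h. Examined by light microscopy at 200× for shape, detachment, cell number and cell size.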

K562 [14] = test: Reduction in cell size of human K562 cells at 10 and 25 uM incubated for 48 hrs by light microscopy; assay type: functional, cell-based; how it was run: as §4
T47D = test: Growth inhibition of human T47D cells by NCI standard protocol based method; assay type: functional; how it was run: as §2
K562 [15] = test: Induction of apoptosis in human K562 cells assessed as nuclear fragmentation at 10 uM incubated for 48 hrs by Hoechst 33342 staining based fluorescence microscopy; assay type: functional, cell-based
How it was run: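 K562 cells (8 × 10³/well) on poly-D-lysine-coated wells, allowed to adhere overnight. Stained with Hoechst 33342 for 30 min, washed with PBS, resuspended in medium, then treated at 10 μM for 48 h.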

K562 [16] = test: Induction of apoptosis in human K562 cells assessed as viable cells level at 10 uM incubated for 24 hrs by Annexin-V and propidium iodide staining staining based flow cytometry (reference value: 98%); assay type: functional
K562 [17] = test: Induction of apoptosis in human K562 cells assessed as early apoptotic cells level at 10 uM incubated for 24 hrs by Annexin-V and propidium iodide staining staining based flow cytometry (reference value: 1.6%); assay type: functional
K562 [18] = test: Induction of cell cycle arrest in human K562 cells assessed as accumulation at G2/M phase at 10 uM incubated for 24 hrs by propidium iodide staining based flow cytometry (reference value: 31.6%); assay type: functional
K562 [19] = test: Induction of morphological changes in human K562 cells assessed as cell detachment at 10 and 25 uM incubated for 48 hrs by light microscopy; assay type: functional, cell-based; how it was run: as §4
K562 [20] = test: Induction of apoptosis in human K562 cells assessed as reduction in pro-caspase-3 levels at 10 uM incubated for 48 hrs by Western blot method relative to basal level; assay type: functional; settings: K562, 48 h; how it was run: as §3
K562 [21] = test: Induction of cell cycle arrest in human K562 cells assessed as accumulation at G2/M phase at 10 uM incubated for 48 hrs by propidium iodide staining based flow cytometry (reference value: 27.4%); assay type: functional
K562 [22] = test: Induction of cell cycle arrest in human K562 cells assessed as accumulation at G0/G1 phase at 10 uM incubated for 24 hrs by propidium iodide staining based flow cytometry (reference value: 54.9%); assay type: functional

Row | SMILES | GI50 (CAKI-1) | GI50 [1] | GI50 (MDA-MB-435) | GI50 (CCRF-CEM) | GI50 (U-251) | Ratio IC50 (K562 [2]) | inhibition (Tubulin (Homo sapiens)) | GI50 [3] | GI50 [4] | GI50 (786-0) | GI50 (SK-MEL-5) | GI50 (IGROV-1) | GI50 (HT-29) | GI50 [5] | GI50 (SN12C) | GI50 (NCI-H322M) | GI50 [6] | GI50 (SW-620) | GI50 [7] | GI50 [8] | also measured
1 | COc1ccc(NC(=O)COc2ccccc2)c(C(N)=O)c1 | 721 nM | 592 nM | 121 nM | 487 nM | 664 nM | 856.28 | inactive | 1400 nM | 2000 nM | 2100 nM | 1680 nM | 4750 nM | 388 nM | 487 nM | 3090 nM | 2100 nM | 650 nM | 448 nM | 2340 nM | 869 nM | GI50 (OVCAR-4): > 100000 nM; Activity (K562 [9]): Active
2 | NC(=O)c1cc(I)ccc1NC(=O)COc1ccccc1 | 519 nM | 630 nM | 101 nM | 382 nM | 396 nM | 1987.5 | inactive | 413 nM | 1100 nM | 1070 nM | 533 nM | 1370 nM | 349 nM | 353 nM | 945 nM | 705 nM | 223 nM | 454 nM | 2950 nM | 822 nM | inhibition at 10 µM (K562 [10]): 20%; Activity (K562 [11]): 0.9%; Activity (K562 [12]): 45.2%; Activity (K562 [13]): Active; Activity (K562 [14]): Active; GI50 (T47D): 556 nM; Activity (K562 [15]): Active; Activity (K562 [16]): 62.1%; Activity (K562 [17]): 24.5%; Activity (K562 [18]): 2.4%; Activity (K562 [19]): Active; inhibition at 10 µM (K562 [20]): 40%; Activity (K562 [21]): 13.3%; Activity (K562 [22]): 78.5%; Activity (K562 [9]): Active
3 | NC(=O)c1cc(Cl)ccc1NC(=O)COc1ccccc1 | 4180 nM | 4650 nM | 356 nM | 3070 nM | 2340 nM | 621.38 | inactive | 3930 nM | 8140 nM | 9540 nM | 7450 nM | 5600 nM | 1740 nM | 2510 nM | 17000 nM | 7090 nM | 1960 nM | 2580 nM | 12100 nM | 8330 nM | GI50 (T47D): 6870 nM; Activity (K562 [9]): Active
4 | COc1cc(NC(=O)COc2ccccc2)c(C(N)=O)cc1OC | 3800 nM | 771 nM | 614 nM | 562 nM | 777 nM | 280.52 | inactive | 1690 nM | 2910 nM | 7320 nM | 766 nM | 4070 nM | 437 nM | 453 nM | 3120 nM | 5770 nM | 930 nM | 646 nM | 3330 nM | 1810 nM | inhibition at 10 µM (K562 [10]): 50%; Activity (K562 [11]): 2.3%; Activity (K562 [12]): 39.4%; Activity (K562 [13]): Active; Activity (K562 [14]): Active; GI50 (T47D): 3460 nM; Activity (K562 [15]): Active; Activity (K562 [16]): 63.3%; GI50 (OVCAR-4): > 100000 nM; Activity (K562 [17]): 22.7%; Activity (K562 [18]): 2.8%; Activity (K562 [19]): Active; inhibition at 10 µM (K562 [20]): 50%; Activity (K562 [21]): 31.2%; Activity (K562 [22]): 80%; Activity (K562 [9]): Active

— ChEMBL document CHEMBL3612047, “Synthesis, antiproliferative activity and possible mechanism of action of novel 2-acetamidobenzamides bearing the 2-phenoxy functionality” (Bioorg Med Chem, 2015)
